Measurements reported in ChEMBL document CHEMBL2417418, “Synthesis and evaluation of novel 3-(3,5-dimethylbenzyl)uracil analogs as potential anti-HIV-1 agents” (Bioorg Med Chem, 2013).

Legend:
[1] = Selectivity index, ratio of CC50 for human MT4 cells to EC50 for HIV1 3B; format: toxicity, cell-based; conditions: read-out: Ratio CC50/EC50
Outline: (§1)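 SI computed as CC50/EC50. Both values come from parallel MTT readings after 4 days at 37 °C. CC50 is from mock-infected MT-4 cells; EC50 is from MT-4 cells infected with HIV-1 IIIB at MOI 0.1, as 50% protection from cytopathogenicity.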

[2] = Cytotoxicity against human MT4 cells after 4 days by MTT assay; format: cell-based
Outline: (§2)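 Mock-infected MT-4 cells (1 ×10^5 cells/mL, RPMI 1640 + 10% heat-inactivated FBS) cultured with various compound concentrations in parallel with the antiviral assay, 4 days at 37 °C, 5% CO2. Viability read by MTT. CC50 is the concentration cutting uninfected-cell viability by 50%.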

[3] = test system: Human immunodeficiency virus 1; assay: Antiviral activity against HIV1 3B infected in human MT4 cells assessed as protection against viral-induced cytopathogenicity after 4 days by MTT assay; format: functional, organism-based; conditions: Human immunodeficiency virus 1, 3B, MT4, 96 h
[4] = Selectivity index, ratio of CC50 for human MT4 cells to EC50 for HIV1; format: toxicity, cell-based; conditions: read-out: Ratio CC50/EC50; outline: as §1
[5] = Cytotoxicity against human MT4 cells; format: cell-based; outline: as §2
[6] = test system: Human immunodeficiency virus 1; assay: Antiviral activity against HIV1 infected in human MT4 cells; format: functional, organism-based; conditions: Human immunodeficiency virus 1, MT4

Compound	selectivity ratio [1]	CC50 at 96 h [2] [µM]	EC50 [3] [µM]	selectivity ratio [4]	CC50 [5] [µM]	EC50 [6] [µM]
Cc1cc(C)cc(Cn2c(=O)cc(N)n(Cc3ccccn3)c2=O)c1	> 443	> 100	0.23			
Cc1cc(C)cc(Cn2c(=O)cc(N)n(Cc3ccncc3)c2=O)c1	> 2860	> 100	0.03			
Cc1cc(C)cc(Cn2c(=O)cc(N=[N+]=[N-])n(Cc3ccccc3)c2=O)c1				685	45.9	0.067
Cc1cc(C)cc(Cn2c(=O)cc(N)n(Cc3ccccc3)c2=O)c1				661	45.6	0.069
CC(=O)Nc1cc(=O)n(Cc2cc(C)cc(C)c2)c(=O)n1Cc1ccccc1		> 100	> 100			
CNc1cc(=O)n(Cc2cc(C)cc(C)c2)c(=O)n1Cc1ccccc1	9	65	7			
Cc1cc(C)cc(Cn2c(=O)cc(N(C)C)n(Cc3ccccc3)c2=O)c1		48	> 48			
Cc1cc(C)cc(Cn2c(=O)cc(N3CCCC3)n(Cc3ccccc3)c2=O)c1		31	> 31			
Cc1cc(C)cc(Cn2c(=O)cc(N3CCCCC3)n(Cc3ccccc3)c2=O)c1		47	> 47			
Cc1cc(C)cc(Cn2c(=O)cc(N3CCNCC3)n(Cc3ccccc3)c2=O)c1		16	> 16			
Cc1cc(C)cc(Cn2c(=O)cc(N3CCOCC3)n(Cc3ccccc3)c2=O)c1		> 100	> 100			
Cc1cc(C)cc(Cn2c(=O)cc(NC3CC3)n(Cc3ccccc3)c2=O)c1		> 100	> 100			
Cc1cc(C)cc(Cn2c(=O)cc(NC3CCCCC3)n(Cc3ccccc3)c2=O)c1		74	> 74			
Cc1cc(C)cc(Cn2c(=O)cc(NCc3ccccc3)n(Cc3ccccc3)c2=O)c1		> 100	> 100			
Cc1cc(C)cc(Cn2c(=O)cc(N=[N+]=[N-])n(CC#N)c2=O)c1		60	3.5			
Cc1cc(C)cc(Cn2c(=O)cc(N=[N+]=[N-])n(Cc3ccccn3)c2=O)c1	> 457	> 100	0.22			
Cc1cc(C)cc(Cn2c(=O)cc(N=[N+]=[N-])n(Cc3ccncc3)c2=O)c1	1160	59	0.05			
Cc1cc(C)cc(Cn2c(=O)cc(N)n(CC#N)c2=O)c1		> 100	> 100			
Cc1ccnc2c1NC(=O)c1cccnc1N2C1CC1 [NEVIRAPINE]				> 1640		
Cc1cn([C@H]2C[C@H](N=[N+]=[N-])[C@@H](CO)O2)c(=O)[nH]c1=O [ZIDOVUDINE]	> 2770	> 100	0.04			
